From ChEMBL document CHEMBL1157991, “Novel anti-HIV lancilactone C and related triterpenes from Kadsura lancilimba” (J Nat Prod, 1999)
Values after ≈ are worked out from the molar mass of the structure shown. Active and inactive are the calls of the source.

What was measured:
[1] = system: Human immunodeficiency virus 1; experiment: Antiviral activity against HIV1 3B infected in human H9 T cells after 4 days by ELISA; type: functional, organism-based; conditions: for EC50: Human immunodeficiency virus 1, 3B, H9, 96 h
How it was run: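 H9 T cells kept in RPMI 1640 with 10% fetal calf serum at 37 °C, 5% CO2, used in log phase. Infected with HIV-1 IIIB (MOI 0.1-0.01 IU/cell) for 1 h, washed, and seeded at 4 × 10^5 cells/mL with compound diluted in medium. After 4 days at 37 °C, p24 in medium was read by sandwich ELISA (cutoff 12.5 pg/mL) against a p24 standard curve. EC50 was derived.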

H9 = experiment: Cytotoxicity against human H9 cells; type: cell-based
How it was run: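 Uninfected H9 T cells (log phase, RPMI 1640 + 10% FCS) were seeded at 4 × 10^5 cells/mL with compound diluted in medium and kept 4 days at 37 °C, 5% CO2. Cell density was counted by Coulter counter and IC50 was derived.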

[2] = Therapeutic index, ratio of IC50 for human H9 cells to EC50 for HIV1 3B; type: cell-based; conditions: H9 cells infected with HIV-1 3B, read-out: TI

| SMILES | Activity [1] | IC50 (H9) [µg/mL] | EC50 [1] [µg/mL] | selectivity ratio [2] |
| --- | --- | --- | --- | --- |
| CC1=CC[C@@H]([C@@H](C)[C@H]2CC[C@@]3(C)[C@@H]4C[C@@H](O)[C@H]5C(C)(C)OC(=O)C=C[C@@]56C[C@@]46CC[C@]23C)OC1=O [KADSULACTONE A] | inactive | 8.6 (≈ 17.8 µM) |  |  |
| CC1=CC[C@@H]([C@@H](C)[C@H]2CC[C@@]3(C)C4=C(C=C5C=CC(=O)OC(C)(C)[C@@H]5[C@H](O)C4)CC[C@]23C)OC1=O [LANCILACTONE A] | inactive | 14.3 (≈ 29.8 µM) |  |  |
| CC1=CC[C@@H]([C@@H](C)[C@H]2CC[C@@]3(C)C4=C(C=C5C=CC(=O)OC(C)(C)[C@@H]5C=C4)CC[C@]23C)OC1=O [LANCILACTONE B] | inactive | 7.1 (≈ 15.3 µM) |  |  |
| CC1=CC[C@@H]([C@@H](C)[C@H]2CC[C@@]3(C)C4=C(C=C(CCC(=O)O)C(=C(C)C)C=C4)CC[C@]23C)OC1=O [LANCILACTONE C] |  | > 100 | 1.4 (≈ 3.01 µM) | > 71.4 |
| Cc1cn([C@H]2C[C@H](N=[N+]=[N-])[C@@H](CO)O2)c(=O)[nH]c1=O [ZIDOVUDINE] |  |  | 0.045 (≈ 0.168 µM) |  |
